One data set relates to S. aureus ATCC 29 737. Kind of data set: Field-emission SEM of nanonet morphology. In kind it is cell-based. The note with it: 40 µM peptide (100 µM E-E13 ASYM), 2 h, MHB, 37 °C. The method, boiled down: (§1)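 Mid‑log bacteria were diluted in MHB to OD600 0.07, then given test peptide and shaken at 120 rpm. They were pelleted at 6000 g for 6 min, PBS‑washed three times, and fixed overnight at 4 °C in 2.5% glutaraldehyde. Cells were adhered to poly‑L‑lysine coverslips, post‑fixed with 1% OsO4 for 30 min, ethanol‑dehydrated and gold‑coated. Imaging was at 15 000×, with ≥3 fields per sample. Coverage and extensiveness were scored high/moderate/low.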

In the next data set the test system is E. coli ATCC 25 922. Kind of data set: Field-emission SEM of nanonet morphology. Format: cell-based. The note with it: 40 µM peptide (100 µM E-E13 ASYM), 2 h, MHB, 37 °C. The method, boiled down:
as §1

Another data set can be described thus: BODIPY-Cadaverine. In kind it is binding, E. coli O111:B4 (LPS), S. aureus (LTA). The note with it: LPS/LTA-BC complexes in 1× PBS pH 7.4, 37 °C, 30 minutes. An outline of the steps:
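LPS (E. coli O111:B4) or LTA (S. aureus) at 50 µg mL−1 was premixed with 5 µM BODIPY‑cadaverine in 1× PBS pH 7.4 for 30 min at room temperature in the dark. The premix was added 1:1 to two‑fold serial peptide dilutions in PBS, with polymyxin B as control, and shaken at 120 rpm. Fluorescence was read at ex 580/em 620 nm. Occupancy factor and % BC displaced came from sample fluorescence scaled between highest and lowest signals.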

A short description of data set [1]: K114 fluorescence fibrillation assay with LPS or LTA. Format: physicochemical, E. coli O111:B4 (LPS), S. aureus (LTA). The note with it: 20 µM peptide, 37 °C. The method, boiled down: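 A 10 mM DMSO stock of K114 was diluted to 250 µM in water and mixed at once with test peptide plus LPS (E. coli O111:B4) or LTA (S. aureus), with shaking at 120 rpm. K114 fluorescence (ex 360/em 550 nm) was read at 0.5, 1 and 2 h. Results were given as % increase in signal, with a non‑fibrillating control peptide as baseline. Three repeats, mean ± SE.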

The nature of data set [2]: K114 fluorescence fibrillation assay in PBS alone. Format: physicochemical. The note with it: 20 µM peptide, 1× PBS pH 7.4, 37 °C, 30 minutes. The method, boiled down:
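K114 was dissolved in DMSO at 10 mM and diluted to 250 µM in water. It was mixed at once with test peptide in 1× PBS pH 7.4 without LPS or LTA and shaken at 120 rpm. Fluorescence was read at ex 360/em 550 nm at 0.5, 1.0 and 2.0 h. Fibrillation was judged by signal above a non‑fibrillating control peptide.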

Entries after “also recorded” stand apart in the source; their conditions may differ.

For the sequence EVRIKLTAKIEVR [E‐E13 ^ASYM], the “Nanonet morphology (surface coverage, extensiveness) on S. aureus” value (shortened to “Nanonet morphology … on S. aureus”) in the data set on S. aureus ATCC 29 737 is “minimal membrane contact and low surface coverage”. For the same sequence, the “Nanonet morphology (surface coverage, extensiveness) on E. coli” value (“Nanonet morphology … on E. coli” for short) in the data set with E. coli ATCC 25 922 is “minimal membrane contact and low surface coverage”. Besides, in the data set “BODIPY-Cadaverine”, the “Binding to bacterial PAMPs (BC displaced from LPS or LTA)” value was “significantly reduced binding to bacterial PAMPs”.

For KFRFKLTAKFRFK [diF‐F13], the “Nanonet morphology … on S. aureus” value in the data set on S. aureus ATCC 29 737 was “formed nanonets similar to F‐F15 and BTT1‐3A”. Also, in the data set with E. coli ATCC 25 922, the “Nanonet morphology … on E. coli” value is reported as “tighter interweaving of nanofibers on the surface of E. coli”.

For the sequence KFRVKLTAKVRFK [F‐F13], the “Nanonet morphology … on S. aureus” value in the data set on S. aureus ATCC 29 737 is given as “slightly increased surface coverage on S. aureus but with less extensive nanonets”. In addition, in data set [1] (5 µg mL−1 LPS), the “Fibrillation (K114 fluorescence signal) in response to LPS” value is on record as “lower fibrillation in response to LPS”. Besides, the “Fibrillation (K114 fluorescence signal) upon LTA binding” value in data set [1] (5 µg mL−1 LTA) is “higher in fibrillation upon LTA binding”. The “Nanonet morphology … on E. coli” value in the data set with E. coli ATCC 25 922 is on record as “loosely trap E. coli with moderate surface coverage”.

For KLKLKLTAKLKLK [btt1‐3A13], the “Nanonet morphology … on S. aureus” value in the data set with S. aureus ATCC 29 737 was “random aggregated structures”. Moreover, in the data set with E. coli ATCC 25 922, the “Nanonet morphology … on E. coli” value is on record as “less extensive nanonets with low surface coverage”.

Consider LKFRFKLTAKFRFKL [diF‐F15], for which the “Fibrillation (K114 fluorescence) in PBS alone” value in data set [2] is recorded as “spontaneously fibrillated in PBS; also recorded: significantly increased the K114 fluorescence signal, even in PBS alone”.

LKFRVKLTAKVRFKL [F‐F15]: the “Nanonet morphology … on S. aureus” value in the data set with S. aureus ATCC 29 737 is listed as “extensive nanonets with moderate surface coverage”. Moreover, in the data set on E. coli ATCC 25 922, the “Nanonet morphology … on E. coli” value is recorded as “extensive nanonets with moderate surface coverage”.

The record behind these values is PMC12410913 (Small (Weinheim an Der Bergstrasse, Germany), 2025).
